# From PubChem
# In the library only some 1.4% were active in any assay of this set; here they are far more common.
# NR2E3 ag-1 – activates human photoreceptor nuclear receptor NR2E3; inhibition of corepressor binding, % at 4.78 µM; AID 2300; 320,000 tested, 0.12% active; Q9Y5X4; GST-NR2E3/biotin-RetCOR TR-FRET, 1536-well;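 active = percent inhibition above the cutoff of mean plus 3 SD of all tested compounds, set per screening campaign, cut at about 20% in these data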;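 note: 0% = DMSO wells and 100% = biotin wells as full block of FRET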
#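 Format: 1536-well format; test system: GST-NR2E3 and biotin-RetCOR proteins; read-out basis: percent inhibition of TR-FRET ratio; timing: 5 h incubation at 4 °C; detection: time-resolved FRET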
# NR2E3 ag-2 – activates human NR2E3 receptor; CHO-S Gal4-NCOR/VP16-NR2E3 two-hybrid, luciferase; inhibition of corepressor binding, % at 3.98 µM; 360,000 tested, 0.35% active; Q9Y5X4;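 active = inhibition above the mean of all tested compounds plus 3 SD, cut at about 70% in these data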;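 note: 0% = DMSO with NR2E3 transfected cells and 100% = cells lacking NR2E3 construct; higher means lower luciferase signal from less NR2E3 corepressor binding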
# PG9 Ab binder – binds the HIV-1 gp120 antibody PG9; TR-FRET gp120-PG9 antibody binding; inhibition, % at 6.7 µM; 360,000 tested, 0.43% active; AID 624416; in the data active = inhibition above about 8.5%
# Rev-erbA mod – modulates human Rev-erb alpha binding to DNA | activity, % at 10 µM | Rev-erbα–FITC-DNA binding, fluorescence polarization, 90 min | 370,000 tested, 0.79% active;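 active = activity above about 14%, limit read from the data; passing the limit was not always enough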;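 note: 0% = DMSO wells with 35 nM protein and 100% = DMSO wells with 750 nM protein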
# Target sequence (P20393 whole entry, looked up): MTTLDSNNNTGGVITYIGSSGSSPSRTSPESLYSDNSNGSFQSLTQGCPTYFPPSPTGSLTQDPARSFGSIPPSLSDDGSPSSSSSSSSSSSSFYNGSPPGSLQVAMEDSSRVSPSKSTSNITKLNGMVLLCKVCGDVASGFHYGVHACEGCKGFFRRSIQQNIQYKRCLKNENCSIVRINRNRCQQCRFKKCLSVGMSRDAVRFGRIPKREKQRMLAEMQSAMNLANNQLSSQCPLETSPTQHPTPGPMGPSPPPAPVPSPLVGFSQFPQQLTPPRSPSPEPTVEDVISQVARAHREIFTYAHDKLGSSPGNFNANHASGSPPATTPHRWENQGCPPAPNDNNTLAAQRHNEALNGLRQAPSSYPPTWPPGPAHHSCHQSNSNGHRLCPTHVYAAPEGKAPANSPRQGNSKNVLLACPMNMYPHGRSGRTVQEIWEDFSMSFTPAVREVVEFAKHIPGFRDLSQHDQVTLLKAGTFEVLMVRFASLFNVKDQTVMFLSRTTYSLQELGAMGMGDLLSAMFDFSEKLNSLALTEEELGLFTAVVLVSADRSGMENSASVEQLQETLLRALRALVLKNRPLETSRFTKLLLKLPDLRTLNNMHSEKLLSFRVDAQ
# PG9 binder conf – PG9 antibody binding, confirmed. shares compounds with PG9 Ab binder. TR-FRET PG9 antibody binding, biochemical. inhibition, % at 6.7 µM. 1,500 tested, 90% active. AID 651571; in the data active = inhibition above about 9%
# PGV04 Ab binding – binds control antibody PGV04 in PG9 binder counter-screen; shares compounds with PG9 Ab binder; TR-FRET PGV04 antibody-gp120 binding, biochemical; inhibition, % at 6.7 µM; 1,500 tested, 95% active; AID 651604; in the data active = inhibition above about 9.5%
# PG9 bind DR – PG9 antibody binding, dose response; shares compounds with PG9 Ab binder; TR-FRET PG9 antibody-gp120 binding inhibition; IC50, µM; 95 tested, under 10 active; AID 651848; in the data active = IC50 below about 10 µM
# PGV04 binding DR – binds control antibody PGV04 in PG9 counter-screen; IC50, µM; TR-FRET binding to control antibody PGV04; shares compounds with PG9 Ab binder; 95 tested, 20% active
# PG126 binding DR – counter-screen for PG9 binders: binding to control antibody PG126; shares compounds with PG9 Ab binder; TR-FRET binding to antibody PG126, counterscreen; IC50, µM; 95 tested, 20% active; AID 651939
# * hit, by the source's call; i = inactive; · = not tested or not shown. Cut-off read from the data, not from the text of the source, unless noted: active = IC50 below about 9 µM; inactive = the rest.
SMILES,NR2E3 ag-1,NR2E3 ag-2,PG9 Ab binder,Rev-erbA mod,PG9 binder conf,PGV04 Ab binding,others
CCC1(c2ccc(F)cc2)NC(=O)N(CC(=O)Nc2cccc(S(=O)(=O)N3CCOCC3)c2)C1=O (centres undefined),·,-2,1,0,·,·,
COc1ccc(C(=O)NCCCNc2nc3cc(C)cc(C)c3cc2C#N)cc1,·,-22,-1,0,·,·,
O=C(O)C1CCN(C(=O)CSc2nc3ccccc3c(=O)n2-c2ccc(Cl)cc2)CC1,3,-11,-4,-2,·,·,
Cc1c(C)c(C)c(S(=O)(=O)NCCc2ccncc2)c(C)c1C,0,-7,0,5,·,·,
Nc1nc2sc3c(c2cc1C(=O)NCC(=O)O)CCCC3,-1,-9,-2,-6,·,·,
Cc1nc(SCCC(=O)O)c2ccccc2n1,8,10,22*,·,19*,24*,
CSc1ccc(S(=O)(=O)Nc2ccccc2C(=O)N2CCOCC2)cc1,3,-15,8.8*,6,22*,22*,PG9 bind DR=>67;PGV04 binding DR=>67;PG126 binding DR=>67
CCS(=O)(=O)Nc1ccc(-c2ccc(NS(=O)(=O)CC)c(OC)c2)cc1OC,3,12,17*,-1,14*,16*,
O=C(CCc1nc2sc3c(c2c(=O)[nH]1)CCCC3)Nc1ccccc1Cl,-2,27,17*,4,19*,34*,
COc1ccc2nc(C)cc(SCC(=O)NNC(=O)COc3ccc(C)cc3)c2c1,-22,-1,-12,1,·,·,
COc1ccc(C(=O)COC(=O)c2ccccn2)cc1OC,2,-13,-1,-6,·,·,
Cc1cc(=O)oc2cc(NC(=O)C(C)Oc3cccc(Cl)c3)ccc12 (centres undefined),-1,-11,10.0*,13,12*,19*,
COc1cc(C(=O)Nc2nc3ccc(C)cc3s2)ccc1OCc1c(C)noc1C,4,-37,12*,14,21*,26*,
COc1ccc(NC(=O)c2c(NC(=O)CNCC(C)C)sc3c2CCC3)c(OC)c1,3,22,11*,1,9.9*,9.5*,PG9 bind DR=>67;PGV04 binding DR=i;PG126 binding DR=i
C#CCNC(=O)c1cc2c(Br)ccc(Br)c2nc1N,·,-19,17*,4,18*,22*,
CCOC(=O)c1[nH]c2ccc(OC)cc2c1NC(=S)N1CCN(c2cccc(Cl)c2)CC1,-4,-41,55*,-3,16*,30*,
Cc1cccc(NC(=O)CCc2nc3sc4c(c3c(=O)[nH]2)CCCC4)n1,-5,14,1,-9,·,·,
Cc1ccc(C(=O)NCCc2nnc3ccc(SCC(=O)NCc4ccc(F)cc4)nn23)cc1,1,9,0,-6,·,·,
COc1ccc(CNS(=O)(=O)NCc2ccccc2)cc1,1,7,-1,-4,·,·,
Cc1ccc(NC(=O)NC(=O)CSc2nnnn2C)c(C)c1,-5,-3,-1,5,·,·,
CCOC(=O)C1CCCN(C(=S)Nc2ccc(C)cc2C)C1 (centres undefined),1,5,-3,1,·,·,
Cc1ccc(C2C(C#N)=C(N)SC(N)=C2C#N)cc1,·,-3,13*,1,7,8,
Cc1cc(C=O)c(C)n1-c1ccc(Oc2ccc([N+](=O)[O-])cn2)cc1,-2,-1,8.6*,5,10*,15*,
O=C(NCCC1CCCCN1S(=O)(=O)c1ccc(F)cc1)C(=O)Nc1ccccc1F (centres undefined),1,5,10*,0,4,7,
COc1ccc(C(=O)Nc2ccccc2C(=O)N(Cc2ccco2)C(C(N)=O)C(C)C)cc1 (centres undefined),1,-14,9.9*,24,19*,16*,PG9 bind DR=>67;PGV04 binding DR=i;PG126 binding DR=>67
SMILES,NR2E3 ag-1,NR2E3 ag-2,PG9 Ab binder,Rev-erbA mod,PG9 binder conf,PGV04 Ab binding,others
Cc1ccc(C(=O)NCCNc2nc3cc(C)c(C)cc3cc2C)cc1,-1,4,8.9*,17,18*,22*,
COc1ccc(CCNC(=O)CCc2nc3sc4c(c3c(=O)[nH]2)CCCC4)cc1,3,-4,7,0,·,·,
COC(=O)C1(C)CCc2cc(OC)ccc2C1=O (centres undefined),0,-16,1,3,·,·,
COc1cc(OC)c(C2Nc3cccc4cccc(c34)N2)c(OC)c1,·,24,12*,-11,6,12*,
O=C(COC(=O)c1cn(-c2ccccc2)nc1-c1ccccc1)Nc1ncc(Cl)cc1Cl,5,-3,15*,8,22*,33*,
CC1CCCCN1C(=O)CSc1nc(C2CC2)nc2c1cnn2-c1ccccc1 (centres undefined),3,-9,-2,6,·,·,
O=C(O)CSc1ccc2ccccc2n1,6,-38,4,0,·,·,
Cc1cc(=O)[nH]c(SCc2nnc(-c3ccccc3)o2)n1,3,-8,0,-3,·,·,
CCOC(=O)c1c(N)sc(=S)c2c1CCC2,6,7,9.5*,-6,6,10*,
CCOC(=O)c1sc(NC(=O)C2CC(=O)N(c3ccc(OC)cc3)C2)nc1C (centres undefined),0,-1,0,1,·,·,
Nc1c(Cl)cc(-c2csc(N3CCCC3c3nc4cc(Cl)c(Cl)cc4n3CCCO)n2)cc1Cl (centres undefined),4,-4,0,-7,·,·,
CCCOc1ccc(/C(O)=C2\C(=O)C(=O)N(c3ccccn3)C2c2ccccc2F)cc1C (centres undefined),10,15,21*,-4,17*,24*,
Cc1cccc(NC(=O)CNC(=O)CCc2nc3sc4c(c3c(=O)[nH]2)CCCC4)c1C,2,-5,22*,-16,21*,40*,
O=C(N[C@H](Cc1ccccc1)C(=O)NCCCN1CCCC1=O)[C@H]1O[C@@H](n2ccc(=O)[nH]c2=O)[C@H](O)[C@@H]1O,·,·,0,3,·,·,
CN(C)c1ccc(NC(=O)C2CCCN(S(=O)(=O)c3ccccc3)C2)cc1 (centres undefined),2,-20,-6,0,·,·,
Cc1ccc(-c2nsc(SCC(=O)NCc3ccc4c(c3)OCO4)n2)cc1,6,-42,16*,1,18*,21*,
COC(=O)Cc1cc(=O)[nH]c(/N=C(\N)Nc2cccc(C)c2)n1,0,12,-2,3,·,·,
O=C(NCCN1CCOCC1)c1cc(-c2ccc(Br)cc2)on1,5,-11,1,-2,·,·,
Cc1nn(C)c(C)c1NC(=O)CSc1nc(C2CC2)nc2c1cnn2-c1ccccc1,2,6,13*,2,43*,74*,
Cc1ccc(C(=O)CSc2nc(C)cc(SCc3nnc(-c4ccccc4)o3)n2)cc1,2,-15,9.4*,2,15*,22*,
